# Compound activity: PubChem, several laboratories
# TAG inh – reduces triacylglycerol accumulation in H9c2 cells; Nile Red lipid (TAG) fluorescence; cells loaded with 200 µM oleic acid; inhibition, % at 12.5 µM; 230,000 tested, 0.66% active;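 active = pattern-corrected inhibition of lipid staining of at least 50% with the nuclear-stain viability signal not falling by more than 50%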;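 also: 0% = DMSO wells and 100% = triacsin C control wells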
# Efflux pump mplx – antifungal efflux pump inhibition, Nile Red retention; 330,000 tested, 0.44% active; S. cerevisiae Candida pump triplex; inhibition, % at 10 µM; AID 485275;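 active = plate passing quality check with inhibition over a set limit, or well fluorescence over plate mean plus 4 SD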;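 also: Nile Red retained in pooled yeast measured as flow cytometry median fluorescence; 0% = buffer negative control and 100% = Enniatin B positive control; higher means more Nile Red kept so more efflux inhibition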
# SMARCA2 act – activators of SMARCA2 function; MG213 cells, MMTV-luciferase reporter, dexamethasone, overnight; activation, % at 9.1 µM; 370,000 tested, 1% active; in the data active = activation above about 7.8%;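 also: 0% = vehicle wells and 100% = reference activator wells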
# AHR activator – human AHR activation; P35869; AHR-responsive luciferase reporter cells, luminescence; activation, % at 5 µM; 320,000 tested, 2.5% active; AID 2796; in the data active = activation above about 47%;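 also: 0% = vehicle wells and 100% = reference agonist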
# Target sequence (P35869 whole entry, looked up): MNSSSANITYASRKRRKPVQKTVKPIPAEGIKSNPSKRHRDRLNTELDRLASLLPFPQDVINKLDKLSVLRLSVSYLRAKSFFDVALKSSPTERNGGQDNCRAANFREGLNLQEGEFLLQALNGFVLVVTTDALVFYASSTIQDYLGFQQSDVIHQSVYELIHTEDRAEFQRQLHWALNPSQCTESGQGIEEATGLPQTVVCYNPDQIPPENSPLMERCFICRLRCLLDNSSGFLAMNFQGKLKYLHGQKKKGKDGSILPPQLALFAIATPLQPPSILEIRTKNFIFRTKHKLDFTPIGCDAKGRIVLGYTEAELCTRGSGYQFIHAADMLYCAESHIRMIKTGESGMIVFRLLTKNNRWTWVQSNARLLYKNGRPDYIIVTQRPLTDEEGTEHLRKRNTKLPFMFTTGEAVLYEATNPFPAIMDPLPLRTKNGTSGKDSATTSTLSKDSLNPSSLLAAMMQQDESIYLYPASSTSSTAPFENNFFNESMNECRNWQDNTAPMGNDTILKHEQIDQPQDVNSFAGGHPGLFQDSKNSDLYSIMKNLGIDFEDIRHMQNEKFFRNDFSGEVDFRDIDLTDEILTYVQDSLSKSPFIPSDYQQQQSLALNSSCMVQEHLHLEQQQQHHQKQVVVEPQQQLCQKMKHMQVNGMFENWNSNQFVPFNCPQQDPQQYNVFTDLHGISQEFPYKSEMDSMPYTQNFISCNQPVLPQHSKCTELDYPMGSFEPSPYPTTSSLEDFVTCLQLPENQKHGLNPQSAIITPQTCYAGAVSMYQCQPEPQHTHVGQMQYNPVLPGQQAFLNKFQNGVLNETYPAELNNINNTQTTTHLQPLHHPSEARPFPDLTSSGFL
# TbMetRS inhib – Trypanosoma brucei MetRS inhibition. inhibition, % at 11.9 µM. purified T. brucei MetRS, ATP depletion, Kinase-Glo luminescence. 360,000 tested, 0.4% active;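 active = inhibition above a per-plate cutoff of the control wells' mean inhibition plus 3 SD, cut at about 5.5% in these data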;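 also: 0% = DMSO wells median and 100% = median of wells with control inhibitor compound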
#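 Assay system: T. brucei methionyl-tRNA synthetase, purified | Medium: HEPES buffer with MgCl2, KCl, DTT, spermine, BSA, pyrophosphatase | Compound: 11.9 µM single point | Incubation: 15 min enzyme-compound preincubation, 2 h reaction, 10 min detection, 25 °C | Measured by: Kinase-Glo luciferase luminescence reporting remaining unconsumed ATP | Measure: % inhibition normalized to control-well medians | Replication: Singlicate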
# SMARCA2 act conf – SMARCA2 activation, confirmation screen; activation, % at 9.1 µM; shares compounds with SMARCA2 act; AID 652260; MG213 cells, MMTV-luciferase with dexamethasone, luminescence, overnight; MG213 cells expressing E1A, Rb sequestered; DMSO wells 0%, reference activator 100%; 3,500 tested, 30% active;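 active = activation above its plate's cutoff, the mean activation of tested wells plus 3 SD, cut at about 7.9% in these data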
# VP16 Luc act – counter-screen for SMARCA2 activators: GAL4-VP16 luciferase reporter activation; shares compounds with SMARCA2 act; HEK293 GAL4-VP16 pG5luc reporter, luciferase luminescence; scaled: DMSO wells 0%, SAHA wells 100%; activation, % at 9.1 µM; 3,500 tested, 41% active;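 active = activation above the solvent-only control well mean plus 3 SD, averaged across control plates, cut at about 5.2% in these data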
# Starred values were filed as active, the others as inactive; nt = no result shown. Most compounds without a hit are left out; they make up all but 4.1% or so of the library.
SMILES,TAG inh,Efflux pump mplx,SMARCA2 act,AHR activator,TbMetRS inhib,SMARCA2 act conf,VP16 Luc act
O=C(COc1ccc(Cl)cc1Cl)N1CCN(c2ccccn2)CC1,-1,0,-2,9,0,nt,nt
Fc1ccc(N/N=C/c2cccnc2)c(F)c1,-12,0,8.4*,0,0,1,1
Cc1ccc(NC(=O)Cn2c([N+](=O)[O-])cnc2C)cc1,0,0,-3,-1,0,nt,nt
CCCOc1ccc(-c2cn3ccccc3n2)cc1,9,0,8.2*,1,-2,6,9.7*
CCOC(=O)c1ccc(-n2c(CN3CCC(O)CC3)nc3ccc([N+](=O)[O-])cc3c2=O)cc1,3,0,19*,10,0,9.5*,0
Cn1c(CN2CCOCC2)nnc1SCC(=O)NCCc1ccccc1,1,0,8.2*,-1,-1,2,0
CCc1nnc(NC(=O)c2ccc(OCc3c(C)noc3C)c(OC)c2)s1,-3,0,2,4,1,nt,nt
COc1ccc(N2C(=O)c3n[nH]c(C)c3C2c2cccc(C(F)(F)F)c2)cc1 (stereo not drawn),nt,nt,-4,nt,nt,nt,nt
Cc1ccc(S(=O)(=O)c2nc(-c3ccc(F)cc3)oc2N2CCOCC2)cc1,nt,0,12*,-1,0,-2,-1
N#C/C(=N/Nc1ccccc1F)C(=N)N1CCOCC1,nt,0,9.4*,13,0,11*,3
Cc1cnc(C(=O)Nc2nnc(C3CC3)s2)cn1,nt,0,8.8*,10,-1,-1,2
COC(=O)c1cc(S(=O)(=O)NCC2CCN(C(=O)C(=O)c3cc4ccccc4o3)CC2)cs1,nt,nt,-7,nt,nt,nt,nt
O=C(NCc1ccccc1)c1ccc(CO)cc1,nt,nt,-1,nt,nt,nt,nt
CCN(CC)C(=O)CNc1nnnn1-c1ccccc1,nt,nt,1,nt,nt,nt,nt
CN(C)CCNC(=O)c1cccc(-c2cnc3c(NC=O)cc(-c4cc(F)c(F)c(F)c4)cn23)c1,25,nt,-1,nt,0,nt,nt
O=C(NC(=S)Nc1ccccn1)c1ccco1,1,0,8.8*,9,0,12*,8.6*
CC(=O)N1CCCN(C(=O)Cn2cnc3ccccc3c2=O)CC1,nt,nt,-3,nt,nt,nt,nt
c1ccc2c(c1)nnn2-c1ncnc2sccc12,-11,0,12*,23,-1,9.9*,5
CC(=O)C1=C(C)N(Cc2ccc(Br)cc2)C(=S)NC1c1cccc(Cl)c1 (stereo not drawn),nt,nt,-5,nt,nt,nt,nt
CCOc1ccccc1NC(=O)c1ccccc1-c1ccccc1,-4,0,-2,4,0,nt,nt
COC1=C[C@H](C(=O)NCc2ccccn2)[C@@]2(C)Cc3ccccc3[C@H]2CC1=O,nt,nt,-1,nt,nt,nt,nt
COc1ccc(C(=O)Nc2ccccc2C(=O)NCc2cccnc2)cc1OC,-14,0,-1,3,0,nt,nt
CC(=O)NCCC(=O)Nc1nc2ccc(Oc3ccccc3)cc2s1,nt,0,11*,11,-1,4,8.7*
CCCCNC(=O)C[C@H]1C[C@@]2(C(=O)OCC)CCCC3=C2N(CCC3)C1=O,nt,nt,4,nt,nt,nt,nt
O=C(Oc1c(CN2CCOCC2)cc(Cl)c2cccnc12)c1ccccc1F,113,0,39*,8,-1,13*,1
SMILES,TAG inh,Efflux pump mplx,SMARCA2 act,AHR activator,TbMetRS inhib,SMARCA2 act conf,VP16 Luc act
O=C(O)c1cccc(Nc2ccnc(Nc3cccc(C(=O)O)c3)n2)c1,nt,0,8.0*,-3,-1,8,2
COc1ccc(N=C(C)C2=C(O)CSC2=O)cc1,nt,0,6,7,-1,nt,nt
CCOc1ccc(-n2c(SCC(=O)Nc3cc(C)c(NC(=O)c4ccccc4)cc3OC)nnc2-c2ccncc2)cc1,nt,nt,1,nt,nt,nt,nt
COc1cccc(CNS(=O)(=O)c2cc3c(cc2Br)CC(C)N3C(C)=O)c1 (stereo not drawn),nt,nt,2,nt,nt,nt,nt
Cc1nc2c(c(-c3ccccc3)c1C#N)C(=O)c1ccccc1-2,27,0,-1,1,0,nt,nt
CCOC(=O)c1ccc(Nc2ncccc2[N+](=O)[O-])cc1,-11,0,8.3*,2,-2,16*,6.2*
O=C(O)c1cc(N/N=C2/CC(c3ccccc3)Oc3ccccc32)ccc1Cl (stereo not drawn),nt,0,10*,12,0,3,2
CC(=O)N1CCN(c2ccc(N3CCN(Cc4ccccc4)[C@@H](C)C3)c(C)c2)[C@H](C)C1,nt,nt,-5,nt,nt,nt,nt
NC(=O)c1ccsc1NC(=O)c1coc2ccccc2c1=O,nt,0,9.0*,-6,-1,23*,8.9*
O=C(NCc1ccc(C(=O)N2CCOCC2)cc1)c1cccc(Br)c1,nt,nt,-3,nt,nt,nt,nt
COc1ccccc1NC(=O)Nc1nc2ccc(S(N)(=O)=O)cc2s1,nt,0,10*,8,0,15*,6.3*
O=C(CCSCc1ccccc1F)N1CCN(c2ccccn2)CC1,nt,0,12*,7,0,6,5.7*
O=C(c1cccc(C(F)(F)F)c1)N1CC[C@H]2[C@H](CCCN2Cc2ccccc2)C1,nt,nt,-1,nt,nt,nt,nt
N#CC(=C1NC(=O)c2ccccc21)c1nc2ccccc2n1CCO,16,nt,20*,nt,0,-13,18*
CN(c1ccccc1)S(=O)(=O)c1cccc(NC(=O)c2cc3ccccc3oc2=O)c1,-14,0,12*,2,0,-1,6.3*
Oc1ccc(/C=N/Nc2nccnc2Cl)cc1,2,0,13*,24,-2,7,7.5*
O=C(Nc1cccc(Cl)c1)OC1CCC12CCC(c1ccccc1)CC2 (stereo not drawn),nt,nt,-1,nt,nt,nt,nt
CN(C)C=Nc1ncc2c3ccccc3n(CCN(C)C)c2c1C#N,nt,0,1,5,0,nt,nt
C#CCNC(=O)C1=C[C@H](c2ccc(C(F)(F)F)cc2)C[C@H](OCc2ccc(CO)cc2)O1,-154,0,2,9,0,nt,nt
COC(=O)Nc1nc2ccc(C(=O)c3cccs3)cc2[nH]1,45,0,-2,41,0,nt,nt
COc1ccc(-c2nc(N)ncc2-c2ccc(OC)c(OC)c2)c(O)c1,nt,0,8.1*,nt,0,7,1
Cc1nc(SC(C(N)=O)c2ccccc2)c(C#N)c(C)c1C (stereo not drawn),-2,0,8.3*,3,0,3,2
C=CCN1C(=O)[C@@H](CC(=O)NCc2ccc(OC)c(OC)c2)[C@]2(C(=O)OCC)CCCCC/C=C/12,nt,nt,-2,nt,nt,nt,nt
